Assay results taken from article PMC3786410 (Bioorganic & medicinal chemistry, 2013).
Where two headings read alike, the source gives them in different places.

Experiments:
[1] = target: wild type S1PR2 (Homo sapiens, UniProt O95136); experiment: GloSensor cAMP assay, wild type S1PR2-eGFP Jump-In CHO cells; type: cell-based
[2] = target: triple mutant S1PR2 (R108A, E109A and K269A) (Homo sapiens, UniProt O95136, E109A/K269A/R108A); experiment: GloSensor cAMP assay, triple mutant S1PR2-eGFP Jump-In CHO cells; type: cell-based
Sequence of triple mutant S1PR2 (R108A, E109A and K269A) (O95136 whole entry R108A/E109A/K269A): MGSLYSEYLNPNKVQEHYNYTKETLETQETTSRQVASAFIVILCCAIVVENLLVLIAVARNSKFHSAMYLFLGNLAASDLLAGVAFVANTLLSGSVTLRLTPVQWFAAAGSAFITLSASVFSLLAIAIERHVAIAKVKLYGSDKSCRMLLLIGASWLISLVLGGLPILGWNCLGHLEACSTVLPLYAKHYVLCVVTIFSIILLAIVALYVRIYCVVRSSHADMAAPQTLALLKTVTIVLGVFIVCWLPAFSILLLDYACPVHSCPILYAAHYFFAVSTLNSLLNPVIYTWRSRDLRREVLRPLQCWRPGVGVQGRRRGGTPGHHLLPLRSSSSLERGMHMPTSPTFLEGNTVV

[3] = tested on: CRE-bla parental cell line; experiment: parental CRE-bla CHO cell line counterscreen assay; type: cell-based
Method in brief: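 Counterscreen in the parental CRE-β-lactamase reporter CHO line without S1PR2, run alongside the S1PR2 assay. Hits were retested in triplicate at 5 micromolar and then tested in dose response.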

[4] = tested on: CRE; conditions: ref PubChem AID 662; cited from earlier work
[5] = target: T1, S1PR2 (Homo sapiens, UniProt O95136); experiment: JTE-013 inhibition of agonists in the S1PR2 CRE-bla assay; type: cell-based; conditions: linear regression of Schild plot, against S1P
T1 sequence (O95136 whole entry): as the sequence (O95136 whole entry R108A/E109A/K269A) above, with A108R, A109E, A269K counted along it

[6] = target: T1, S1PR2; experiment: 33P-S1P radioligand competition binding assay; conditions: read-out: IC50, displacement of radiolabeled S1P, S1PR2-CRE bla cells, 4°C
[7] = target: T1, S1PR2; experiment: S1PR2 CRE-bla CHO reporter agonist assay; type: cell-based; conditions: for EC50: read-out: EC50 S1PR2; for Emax: read-out: Max Activity (% of 1 μM S1P)
Method in brief: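 Stable CHO line carrying a CRE-driven β-lactamase reporter and expressing human S1PR2, run in 384-well format. […] For antagonist challenge, agonist dose responses were run with a reference S1PR2 antagonist at 10, 30 or 90 nM.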

[8] = target: S1PR1 (Homo sapiens, UniProt P21453); experiment: S1PR1 agonist assay; type: cell-based
Sequence of S1PR1 (P21453 whole entry, species assumed): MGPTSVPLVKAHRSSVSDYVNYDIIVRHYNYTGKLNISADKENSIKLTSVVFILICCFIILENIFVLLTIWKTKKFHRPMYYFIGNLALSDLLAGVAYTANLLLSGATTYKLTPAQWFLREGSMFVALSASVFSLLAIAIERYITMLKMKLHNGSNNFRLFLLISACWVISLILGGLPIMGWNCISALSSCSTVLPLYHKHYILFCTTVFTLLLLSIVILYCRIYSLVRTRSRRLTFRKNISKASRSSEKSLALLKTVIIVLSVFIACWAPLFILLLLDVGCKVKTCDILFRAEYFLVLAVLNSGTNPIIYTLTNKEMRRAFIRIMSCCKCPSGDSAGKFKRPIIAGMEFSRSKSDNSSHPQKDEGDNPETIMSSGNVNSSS

[9] = target: S1PR3 (Homo sapiens, UniProt Q99500); experiment: S1PR3 agonist assay; type: cell-based
Sequence of S1PR3 (Q99500 whole entry, species assumed): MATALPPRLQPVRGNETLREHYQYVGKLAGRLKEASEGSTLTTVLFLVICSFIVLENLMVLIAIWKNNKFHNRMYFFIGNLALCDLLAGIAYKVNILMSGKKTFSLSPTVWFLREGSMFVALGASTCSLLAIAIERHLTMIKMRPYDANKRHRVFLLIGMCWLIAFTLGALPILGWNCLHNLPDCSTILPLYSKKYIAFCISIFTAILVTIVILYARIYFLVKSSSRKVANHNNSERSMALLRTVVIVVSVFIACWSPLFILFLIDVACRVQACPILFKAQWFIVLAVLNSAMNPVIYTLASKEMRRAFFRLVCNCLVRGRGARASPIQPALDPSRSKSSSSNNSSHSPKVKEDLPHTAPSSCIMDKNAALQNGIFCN

[10] = target: T2, S1PR4 (Homo sapiens, UniProt O95977); experiment: S1PR4 agonist assay; type: cell-based
T2 sequence (O95977 1-384): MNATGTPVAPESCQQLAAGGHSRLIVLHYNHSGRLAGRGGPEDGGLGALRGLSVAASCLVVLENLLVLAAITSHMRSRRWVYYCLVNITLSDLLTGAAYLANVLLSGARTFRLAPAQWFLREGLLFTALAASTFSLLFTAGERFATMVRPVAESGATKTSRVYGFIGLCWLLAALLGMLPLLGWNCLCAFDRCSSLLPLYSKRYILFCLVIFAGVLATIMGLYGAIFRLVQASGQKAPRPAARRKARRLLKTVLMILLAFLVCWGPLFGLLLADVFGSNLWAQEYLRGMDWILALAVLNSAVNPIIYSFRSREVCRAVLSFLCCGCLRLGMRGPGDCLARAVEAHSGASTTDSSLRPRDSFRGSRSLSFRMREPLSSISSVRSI

[11] = target: S1PR5 (Homo sapiens, UniProt Q9H228); experiment: S1PR5 agonist assay; type: cell-based
Sequence of S1PR5 (Q9H228 whole entry, species assumed): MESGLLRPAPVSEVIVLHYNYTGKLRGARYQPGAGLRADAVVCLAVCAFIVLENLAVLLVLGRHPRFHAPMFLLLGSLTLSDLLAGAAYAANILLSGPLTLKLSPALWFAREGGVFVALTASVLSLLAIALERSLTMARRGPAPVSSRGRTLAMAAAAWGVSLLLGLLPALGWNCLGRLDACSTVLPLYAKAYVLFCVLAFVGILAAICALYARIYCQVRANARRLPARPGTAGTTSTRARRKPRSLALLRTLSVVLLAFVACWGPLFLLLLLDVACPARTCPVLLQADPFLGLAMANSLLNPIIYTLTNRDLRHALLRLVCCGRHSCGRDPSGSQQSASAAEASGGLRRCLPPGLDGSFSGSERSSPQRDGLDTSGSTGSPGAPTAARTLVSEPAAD

Sequence of wild type S1PR2 (O95136 whole entry): as the sequence (O95136 whole entry R108A/E109A/K269A) above, with A108R, A109E, A269K counted along it

CCCCCCCCCCCCC/C=C/[C@@H](O)[C@@H](N)COP(=O)(O)O [S1P, Sphingosine 1-phosphate, reference compound]
agonist efficacy (in words) [1]: full agonists
cAMP response (in words) [2]: did not elicit a rise in luciferase activity

CCOC(=O)c1c(C)n(C)c2ccc(OCC(O)Cn3nc(C)cc3C)cc12 (stereo not drawn) [MLS000049871]
activity in the CRE-bla counterscreen (in words) [3]: inactive
activity in PubChem AID 662 [4]: active

Cc1nn(C)c2nc(NNC(=O)Nc3cc(Cl)nc(Cl)c3)cc(C(C)C)c12 [JTE-013]
Ki [5]: 20 nM
IC50 [6]: 53 nM

Cc1cc(C(=O)Cn2cc(C#N)ccc2=O)c(C)n1Cc1ccccc1 [compound 14]
increase in potency ([7]; cyanide group in place of the trifluoromethyl of 10): 1.6 fold
EC50 ([7]; Table 3, synthesized compounds): 480 nM
Emax ([7]; Table 3): 100%
activity in the CRE-bla counterscreen (in words) [3]: inactivity
activity in S1PR1 agonist assay [8]: inactive
activity in S1PR3 agonist assay [9]: inactive
activity in S1PR4 agonist assay [10]: inactive
activity in S1PR5 agonist assay [11]: inactive
EC50 ([1]; read-out: EC50, cAMP response): 1600 nM

Cc1ccc(Sc2ccc(C3SCCS3)cc2[N+](=O)[O-])cc1 [compound 3]
EC50 ([7]; Table 2, purchased analogues of XAX-164): 550 nM
Emax ([7]; Table 2): 130%
activity in S1PR1 agonist assay [8]: inactive
activity in S1PR3 agonist assay [9]: inactive
activity in S1PR4 agonist assay [10]: inactive
activity in S1PR5 agonist assay [11]: inactive
